Calls of active or inactive are those of the source.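 The calls were made as follows, unless noted: active = inhibition at or above 50% relative to wild type and mutant plate controls; inactive = inhibition below 50%.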

Consider 13 compounds from PubChem BioAssay.

Assay [1] in a line: inhibitors of TNFa-induced NFkB p65 translocation, primary screen, imaging, HUVEC, MLSMR starter and 10KST1 sets (AID 438;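 active = inhibition above 20% together with a positive visual image hit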;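 also: compound added about 3h40 before a 20 min TNFalpha stimulation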;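 as to inhibition: signal is the nuclear over cytoplasmic p65 intensity ratio per well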). The note with it: HUVEC TNFa-induced p65 nuclear translocation; cell count: measured here: nuclei count (cytotoxicity indicator), at 2.08 µM; inhibition: at 2 µM, stronger effect = higher value, 0% TNFa-plus-vehicle, 100% no-TNFa wells.
A short description of assay [2]: endothelial E-selectin expression blockers – imaging, HUVEC, immunofluorescence, MLSMR starter and 10KST1 sets, primary screen (AID 487;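 active = visually confirmed hit in the image check and inhibition above 20%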;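 as to inhibition: signal is fraction of cell area covered by stained E-selectin grains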;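 as to nuclei count: 100% = median nuclei count of all wells on the same plate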). The note with it: HUVEC TNFalpha-induced E-selectin immunofluorescence imaging, at 2 µM; inhibition: stronger effect = higher value; nuclei count: measured here: cell number, toxicity.
Assay [3] in a line: Primary imaging screen for DUSP6 inhibitors that restore phospho-Erk in transfected HeLa cells, chemical complementation (AID 609;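 active = compounds giving at least 50% inhibition in the cell-based MKP-3 phosphatase rescue imaging test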;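 as to inhibition: phospho-Erk level distribution per well compared with pooled transfected vehicle control wells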). The note with it: HeLa MKP-3 transfected, phospho-Erk imaging KS statistic, at 10 µM, cells stimulated with TPA for 15 min.
The target in assay [4] is Dual specificity protein phosphatase 6 (Homo sapiens) (UniProt Q16828). The assay is described as above. The note with it: HeLa MKP-3 transfected, phospho-Erk imaging KS statistic; at 10 µM; stronger effect = higher value; cells stimulated with TPA for 15 min.
Assay [5] has as its target Voltage-gated potassium channel subunit beta-2 (Rattus norvegicus) (UniProt P62483). In words: inhibitors of rat Kvbeta2 reductase activity – biochemical, NADPH fluorescence, primary screen (AID 622;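 active = fluorescence slope higher than the sample average by over 3 SD, cut at about -0.22 in these data, passing the limit was not always enough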;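 also: slope of raw intensity against log time taken from 70 to 1610 s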). The note with it: recombinant KvBeta, 4-cyanobenzaldehyde reduction, at 10 µM, stronger effect = higher value.
Assay [6] shares this target. Put plainly: enhancers of rat Kvbeta2 NADPH turnover – biochemical, NADPH fluorescence, primary screen (AID 623;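 active = NADPH fluorescence slope more negative than the mean of all samples by about 3 SD, 99.7% confidence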;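 also: fluorescence intensity change per second fitted from 20 to 320 s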). The note with it: Recombinant KvBeta, NADPH fluorescence decrease slope, 10 min; at 10 µM; stronger effect = lower value.
The target of assay [7] is Alpha-2C adrenergic receptor (Homo sapiens) (UniProt P18825). Put plainly: compounds altering alpha2C-coupled GIRK flux – cell-based, HEK293 alpha2C/GIRK1/2, thallium flux, primary screen (AID 624;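 active = fluorescence slope after compound addition differing from the mean of all screened samples at 99.7% confidence, in either direction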;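 also: slope of fluorescence ratio to pre-addition baseline per second over 15 to 24 s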). The note with it: thallium flux BTC fluorescence, at 10 µM, actives lie on both sides.
The nature of assay [8]: inhibitors of larval lipid processing in zebrafish, primary screen, whole organism, PED6 fluorescence, gall bladder and intestine (AID 686;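 active = a full or partial loss of lipid-probe fluorescence in the fish gall bladder, intestine or both, judged by eye; inactive = no fluorescence loss, or compound toxic to the fish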;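 also: signal comes from phospholipase A2 cleavage of quenched PED6 carried via bile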). The note with it: Zebrafish larvae PED6 lipid processing, fluorescence scoring; screened at 20 µM (by protocol). In short, it runs like this: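 Doses: 20 µM single dose. Test system: live zebrafish larvae aged 5-7 days, whole organism. Quantity: five larvae per well. Measured by: By-eye fluorescence microscopy. Reagent: ingested quenched lipid PED6 at 100 nM. Read-out: visual per-well fluorescence inhibition score. Times: overnight exposure of larvae to compound plus PED6.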

Assay [9] can be described thus: loss of swimming-algae plug formation – whole organism, Chlamydomonas reinhardtii, WT vs cilia-less mutant, absorbance, 96-well, primary screen (AID 463189).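 Also: 0% = wild type cc124 cells in DMSO and 100% = ciliumless bld1 mutant cells.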 The note with it: Chlamydomonas reinhardtii gravitaxis, OD600 absorbance, 2 days; at 10 µM; stronger effect = higher value.
[10] abbreviates: measured here: cell density z-score.
Setting [11] is: measured here: nuclear c-Myc green intensity z-score.
The mark [12] stands for this setting: measured here: nuclear pErk red intensity z-score, stronger effect = higher value.

Chain of Dual specificity protein phosphatase 6 (Homo sapiens) (Q16828 whole entry, looked up): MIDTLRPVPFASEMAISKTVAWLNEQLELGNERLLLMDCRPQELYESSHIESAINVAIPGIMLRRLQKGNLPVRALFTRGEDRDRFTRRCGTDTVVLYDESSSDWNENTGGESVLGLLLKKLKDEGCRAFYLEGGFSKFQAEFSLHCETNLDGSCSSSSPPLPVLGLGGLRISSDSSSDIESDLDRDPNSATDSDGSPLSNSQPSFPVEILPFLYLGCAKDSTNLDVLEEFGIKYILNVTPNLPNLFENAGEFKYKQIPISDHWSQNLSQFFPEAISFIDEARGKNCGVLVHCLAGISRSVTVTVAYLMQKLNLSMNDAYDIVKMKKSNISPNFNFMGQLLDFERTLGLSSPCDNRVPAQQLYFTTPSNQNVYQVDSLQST
Chain of Alpha-2C adrenergic receptor (Homo sapiens) (P18825 whole entry, looked up): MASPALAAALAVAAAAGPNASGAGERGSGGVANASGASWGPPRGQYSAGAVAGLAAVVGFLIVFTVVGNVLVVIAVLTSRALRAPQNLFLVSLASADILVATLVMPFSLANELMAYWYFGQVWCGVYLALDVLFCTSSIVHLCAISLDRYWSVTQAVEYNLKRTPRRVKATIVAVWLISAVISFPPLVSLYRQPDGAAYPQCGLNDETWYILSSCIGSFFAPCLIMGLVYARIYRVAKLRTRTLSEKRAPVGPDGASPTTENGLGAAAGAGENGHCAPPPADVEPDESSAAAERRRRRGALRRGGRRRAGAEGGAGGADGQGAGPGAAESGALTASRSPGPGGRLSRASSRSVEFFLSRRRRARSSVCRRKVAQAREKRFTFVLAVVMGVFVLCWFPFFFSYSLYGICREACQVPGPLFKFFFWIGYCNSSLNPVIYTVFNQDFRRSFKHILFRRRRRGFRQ
Chain of Voltage-gated potassium channel subunit beta-2 (Rattus norvegicus) (P62483 whole entry, looked up): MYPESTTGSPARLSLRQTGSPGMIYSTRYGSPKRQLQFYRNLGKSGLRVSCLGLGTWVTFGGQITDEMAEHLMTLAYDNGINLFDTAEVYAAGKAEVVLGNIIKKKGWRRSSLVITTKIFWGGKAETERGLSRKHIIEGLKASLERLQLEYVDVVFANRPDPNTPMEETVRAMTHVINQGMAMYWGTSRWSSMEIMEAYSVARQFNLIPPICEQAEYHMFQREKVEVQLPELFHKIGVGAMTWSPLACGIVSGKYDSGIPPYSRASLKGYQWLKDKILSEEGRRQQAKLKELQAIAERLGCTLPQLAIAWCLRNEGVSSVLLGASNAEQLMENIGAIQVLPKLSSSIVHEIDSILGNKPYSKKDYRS

Consider `CN1C(=O)N(c2ccccc2)C(Nc2nncs2)C1(C)C` (centres undefined), for which, in assay [1], the cell count came out at 438. The inhibition is 3.5% (inactive) in [1], -58.9% (inactive) in assay [2], -2.29% (inactive) in assay [4] and 1.2% (inactive) in [9]. This compound displayed a nuclei count in assay [2] of 167%. Further, the z-score in assay [3] (setting [10]) was -0.342; in assay [3] (setting [11]), 0.524; in assay [3] (setting [12]) it was 0.181. Moreover, the fluorescence slope in assay [5] is -0.341 (inactive). Moreover, the NADPH fluorescence slope in [6] was -2.5e-05 (inactive). The slope in assay [7] was 0.00481 (inactive). The compound was called inactive in assay [8].
Take `CCCCc1ccc(NC(=O)CSC2=C(C#N)C(c3ccco3)C3=C(CCCC3=O)N2)cc1` (centres undefined): the cell count in assay [1] was found to be 384. Also, the inhibition in assay [1] was -8% (inactive); in assay [2], -114% (inactive); in assay [4] it was 7.42% (inactive); in assay [9], -5.66% (inactive). In addition, in [2], the nuclei count was determined as 151%. In addition, the z-score in assay [3] (setting [10]) is 0.415; in assay [3] (setting [11]), 1.7; in assay [3] (setting [12]), -0.943. The fluorescence slope in assay [5] is -0.44 (inactive). Besides, the NADPH fluorescence slope in assay [6] is -9.7e-05 (inactive). In addition, the slope in [7] was 0.00706 (inactive). For the same compound, in assay [8], the compound was classed as inactive.
As for `O=C1CC(NCc2ccc3c(c2)OCO3)C(=O)N1Cc1ccc2c(c1)OCO2` (centres undefined), the cell count in assay [1] worked out at 521. In addition, the inhibition is 5.6% (inactive) in assay [1], -127% (inactive) in assay [2], 15.8% (inactive) in assay [4] and 17.7% (inactive) in assay [9]. Besides, in assay [2], the nuclei count came out at 139%. For the same compound, the z-score is 0.834 in assay [3] (setting [10]), 0.684 in assay [3] (setting [11]) and -0.627 in assay [3] (setting [12]). Further, the fluorescence slope in assay [5] was -0.505 (inactive). Also, the NADPH fluorescence slope in [6] is -3.7e-05 (inactive). For the same compound, in assay [7], the slope was 0.00655 (inactive). The outcome in assay [8] was inactive.
Regarding `CCOC(=O)COc1nc(N(C)C)nc(N(C)C)n1`, the cell count in assay [1] was 634. The inhibition was -15% (inactive) in assay [1], -349% (inactive) in assay [2], 7.48% (inactive) in [4] and -0.47% (inactive) in [9]. The nuclei count in assay [2] was 183%. Further, the z-score was found to be 0.237 in assay [3] (setting [10]), 0.0213 in [3] (setting [11]) and 0.713 in assay [3] (setting [12]). In assay [5], the fluorescence slope was -0.492 (inactive). In addition, the NADPH fluorescence slope in assay [6] was -0.000101 (inactive). Further, the slope in assay [7] is 0.00583 (inactive). Moreover, the outcome in assay [8] was inactive.
On to `CC(C)Cc1nc(N2CCCCC2)c(C#N)c2c1CCC2`, for which, in assay [1], the cell count amounted to 513. Also, the inhibition was -0.1% (inactive) in [1], -91.7% (inactive) in assay [2], 1.6e-07% (inactive) in assay [4] and -3.52% (inactive) in [9]. The same compound had a nuclei count in assay [2] of 135%. The results for the z-score in assay [3] (setting [10]), in assay [3] (setting [11]) and in assay [3] (setting [12]) were -1.47, 0.461 and -0.497, respectively. Moreover, the fluorescence slope in [5] is -0.506 (inactive). Besides, the NADPH fluorescence slope in assay [6] is -3.4e-06 (inactive). Moreover, the slope in assay [7] is 0.006 (inactive). The outcome in [8] is “inactive; toxic”.
Regarding `CC(C)Oc1ccc(/C(O)=C2/C(=O)C(=O)N(CCN3CCOCC3)C2c2ccccc2)cc1` (centres undefined), the cell count in assay [1] was found to be 564. The inhibition in [1] was 4.6% (inactive); in assay [2], -21.9% (inactive); in [4], -1.12% (inactive); in [9] it was 0.719% (inactive). Besides, the nuclei count in assay [2] turned out to be 179%. For the same compound, the z-score is -0.496 in assay [3] (setting [10]), -0.0457 in [3] (setting [11]) and 0.947 in assay [3] (setting [12]). Moreover, in assay [5], the fluorescence slope was -0.338 (inactive). Further, the NADPH fluorescence slope in [6] is -1.3e-05 (inactive). Also, the slope in [7] was 0.0044 (inactive). Besides, the compound was classed as inactive in [8].
Turning to `Clc1ccc(-c2cn3c(n2)CCC3)cc1`, the cell count in assay [1] stood at 567. Further, the inhibition in assay [1] was -16.9% (inactive); in assay [2], 0.7% (inactive); in assay [4], -6.86% (inactive); in assay [9], 3.42% (inactive). This compound came in with a nuclei count in [2] of 171%. Moreover, the z-score in assay [3] (setting [10]) is -1.6; in assay [3] (setting [11]) it was 1.21; in [3] (setting [12]) it was 1.33. Also, in [5], the fluorescence slope was -0.504 (inactive). For the same compound, the NADPH fluorescence slope in [6] is -9.3e-05 (inactive). Also, in assay [7], the slope was 0.00501 (inactive). In addition, the call in assay [8] was inactive.
Turning to `COC(=O)c1ccc(Cn2cnc3c(sc4nc(N5CCOCC5)c5c(c43)CCCC5)c2=O)o1`, in assay [1], the cell count stood at 505. The inhibition in assay [1] is 10.2% (inactive); in assay [2], -144% (inactive); in assay [4] it was -7.01% (inactive); in assay [9], 6.85% (inactive). Moreover, in [2], the nuclei count worked out at 132%. The values for the z-score in [3] (setting [10]), in [3] (setting [11]) and in assay [3] (setting [12]) were -0.452, 0.953 and 0.541, respectively. Also, the fluorescence slope in assay [5] is -0.47 (inactive). Moreover, the NADPH fluorescence slope in [6] was -2.7e-05 (inactive). Besides, in assay [7], the slope is 0.00736 (inactive). In assay [8], the outcome is “inactive; toxic”.
As for `CC1CN(c2oc(-c3cccs3)nc2C#N)CC(C)O1` (centres undefined), the cell count in assay [1] is 437. Also, the inhibition in assay [1] is -13.6% (inactive); in assay [2], -188% (inactive); in assay [4] it was 0.671% (inactive); in [9], 5.74% (inactive). In assay [2], this compound gave a nuclei count of 178%. In addition, the z-score in assay [3] (setting [10]) was -0.465; in assay [3] (setting [11]), 0.306; in [3] (setting [12]) it was 0.34. Moreover, in [5], the fluorescence slope is -0.0506 (inactive). Also, in [6], the NADPH fluorescence slope is 4e-07 (inactive). The slope in assay [7] is 0.00683 (inactive). Besides, the compound was classed as inactive in [8].
With `CCCc1cc(-c2nc(N)ncc2-c2ccc3c(c2)OCCCO3)c(O)cc1OC`, in assay [1], the cell count stood at 570. Also, the inhibition was -16.3% (inactive) in assay [1], -136% (inactive) in assay [2], 11.9% (inactive) in assay [4] and 91.5% (active) in assay [9]. In assay [2], this compound had a nuclei count of 122%. Further, the z-score in assay [3] (setting [10]) was 0.844; in assay [3] (setting [11]) it was -1.91; in assay [3] (setting [12]) it was -0.934. Also, the fluorescence slope in assay [5] is -0.519 (inactive). The NADPH fluorescence slope in assay [6] is -5.4e-05 (inactive). The slope in assay [7] is 0.00422 (inactive). In addition, the outcome in [8] was inactive.
Consider `CCOc1ccc(/C(O)=C2/C(=O)C(=O)N(CCN(C)C)C2c2ccccc2)cc1Cl` (centres undefined), for which the cell count in assay [1] was 539. Moreover, the inhibition in assay [1] is -10.3% (inactive); in assay [2], -64% (inactive); in assay [4] it was 2.92% (inactive); in assay [9] it was 2.01% (inactive). Further, in [2], the nuclei count is 156%. In addition, the z-score in assay [3] (setting [10]) is 2.52; in assay [3] (setting [11]), 0.178; in assay [3] (setting [12]), -1.22. For the same compound, in assay [5], the fluorescence slope was -0.502 (inactive). Besides, the NADPH fluorescence slope in assay [6] is -5.4e-05 (inactive). Further, the slope in [7] was 0.00531 (inactive). Further, in [8], the compound was called inactive.
As to `COc1ccccc1N1CCN(C(=O)c2c(C)cc(=O)oc2C)CC1`, in assay [1], the cell count amounted to 275. In addition, the inhibition is -1.5% (inactive) in assay [1], -18.9% (inactive) in [2], 11.4% (inactive) in assay [4] and -9.22% (inactive) in assay [9]. Also, the nuclei count in assay [2] came out at 95.9%. Moreover, the z-score in assay [3] (setting [10]) is -0.53; in assay [3] (setting [11]), 2.24; in assay [3] (setting [12]), -0.762. Also, the fluorescence slope in assay [5] is -0.461 (inactive). Also, the NADPH fluorescence slope in assay [6] is -8.2e-05 (inactive). Also, the slope in assay [7] was 0.00477 (inactive). The compound was called inactive in assay [8].
For the compound `CCCCOc1nc2ccccc2nc1C(C#N)C(=O)NC1CCCCC1` (centres undefined), the cell count in [1] is 320. Also, the inhibition in assay [1] is -10.2% (inactive); in [2] it was -124% (inactive); in assay [4] it was -15.8% (inactive); in assay [9], 1.58% (inactive). Further, the nuclei count in assay [2] worked out at 151%. In addition, the z-score in assay [3] (setting [10]) is -1.21; in assay [3] (setting [11]), 0.194; in assay [3] (setting [12]), 1.47. Besides, the fluorescence slope in assay [5] is -0.41 (inactive). For the same compound, the NADPH fluorescence slope in assay [6] was -0.00013 (inactive). Besides, the slope in assay [7] is 0.00654 (inactive). The compound was called inactive in assay [8].
